Several values for one entry are separate records, joined by “and”; a condition that tells them apart may be missing. Equal entries are not always repeated.
Test system: U2OS
Assay: Multiplex assay against U2OS
Format: toxicity, cell-based
Conditions: human
Procedure, shortened: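 Live cells were stained at seeding with Hoechst33342, BioTracker Green Microtubule Cytoskeleton Dye, MitoTracker Red and Annexin V Alexa Fluor 680. Following compound addition, they were imaged on a CQ1 microscope at 37°C and 5% CO2 and gated by CellPathfinder machine learning into Hoechst high-intensity objects or normal cells, with normal cells split into healthy, pyknosed or fragmented nuclei and pyknosed cells into mitotic or apoptotic. Tubulin, mitochondrial-mass and membrane-permeability phenotypes are per cents of healthy-nucleus cells.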

[1] = 12 h, 1 µM, compound concentration 1 uM
[2] = 12 h, 10 µM, compound concentration 10 uM
[3] = 24 h, 1 µM, compound concentration 1 uM
[4] = 24 h, 10 µM, compound concentration 10 uM
[5] = 48 h, 1 µM, compound concentration 1 uM
[6] = 48 h, 10 µM, compound concentration 10 uM

## O=C(O)CCC/C=C\CC1C(O)CC(O)C1/C=C/C(O)COc1cccc(Cl)c1 (configuration not stated) [CLOPROSTENOL]
[1]
  Population Apoptotic (%): 77% and 75%
  Population Fragmented Nuclei (%): 30% and 11%
  Population Healthy Nuclei (%): 60% and 82%
  Population Hoechst High Intensity Objects (%): 3% and 0%
  Population Membrane Permeable-Phenotype (%): 2% and 6%
  Population Mitochondria Different-Phenotype (%): 0% and 3%
  Population Mitotic Cells (%): 22% and 25%
  Population Normal (%): 96% and 100%
  Population Pyknosed Nuclei (%): 9% and 6%
  Population Tubulin-Different-Phenotype (%): 1% and 2%
  Total Cell Count: 201 and 129
[2]
  Population Apoptotic (%): 92% and 45%
  Population Healthy Nuclei (%): 60% and 81%
  Population Hoechst High Intensity Objects (%): 2% and 0%
  Population Membrane Permeable-Phenotype (%): 8% and 9%
  Population Mitochondria Different-Phenotype (%): 1% and 6%
  Population Normal (%): 97% and 100%
  Population Pyknosed Nuclei (%): 10% and 8%
  Population Tubulin-Different-Phenotype (%): 3%
  Total Cell Count: 272 and 131
[3]
  Population Apoptotic (%): 81% and 75%
  Population Fragmented Nuclei (%): 24% and 15%
  Population Healthy Nuclei (%): 63% and 77%
  Population Hoechst High Intensity Objects (%): 1% and 0%
  Population Membrane Permeable-Phenotype (%): 4% and 6%
  Population Mitochondria Different-Phenotype (%): 2%
  Population Mitotic Cells (%): 18% and 25%
  Population Normal (%): 98% and 100%
  Population Pyknosed Nuclei (%): 11% and 7%
  Population Tubulin-Different-Phenotype (%): 2% and 4%
  Total Cell Count: 237 and 157
[4]
  Population Apoptotic (%): 90% and 70%
  Population Fragmented Nuclei (%): 23% and 11%
  Population Healthy Nuclei (%): 66% and 82%
  Population Hoechst High Intensity Objects (%): 2% and 0%
  Population Membrane Permeable-Phenotype (%): 7% and 11%
  Population Mitochondria Different-Phenotype (%): 2% and 4%
  Population Mitotic Cells (%): 10% and 30%
  Population Normal (%): 97% and 100%
  Population Pyknosed Nuclei (%): 10% and 5%
  Population Tubulin-Different-Phenotype (%): 3% and 4%
  Total Cell Count: 306 and 177
[5]
  Population Apoptotic (%): 89% and 81%
  Population Fragmented Nuclei (%): 20% and 11%
  Population Healthy Nuclei (%): 70% and 81%
  Population Hoechst High Intensity Objects (%): 1% and 0%
  Population Membrane Permeable-Phenotype (%): 2% and 6%
  Population Mitochondria Different-Phenotype (%): 1% and 3%
  Population Mitotic Cells (%): 10% and 18%
  Population Normal (%): 98% and 99%
  Population Pyknosed Nuclei (%): 8% and 7%
  Population Tubulin-Different-Phenotype (%): 0% and 2%
  Total Cell Count: 344 and 229
[6]
  Population Apoptotic (%): 91% and 84%
  Population Fragmented Nuclei (%): 18% and 12%
  Population Healthy Nuclei (%): 67% and 82%
  Population Hoechst High Intensity Objects (%): 3% and 2%
  Population Membrane Permeable-Phenotype (%): 6% and 10%
  Population Mitochondria Different-Phenotype (%): 1% and 2%
  Population Mitotic Cells (%): 8% and 15%
  Population Normal (%): 96% and 97%
  Population Pyknosed Nuclei (%): 14% and 5%
  Population Tubulin-Different-Phenotype (%): 4%
  Total Cell Count: 396 and 246

## Cc1ccc(-c2c(C(=O)CF)n(CCCO)c3ncnc(N)c23)cc1
[1]
  Population Apoptotic (%): 36.11% and 57.14%
  Population Fragmented Nuclei (%): 2.07% and 1.92%
  Population Healthy Nuclei (%): 88.63% and 84.62%
  Population Hoechst High Intensity Objects (%): 0%
  Population Membrane Permeable-Phenotype (%): 0.29% and 2.27%
  Population Mitochondria Different-Phenotype (%): 0% and 2.27%
  Population Mitotic Cells (%): 63.89% and 42.86%
  Population Normal (%): 100%
  Population Pyknosed Nuclei (%): 9.3% and 13.46%
  Population Tubulin-Different-Phenotype (%): 0.29% and 0%
[2]
  Population Apoptotic (%): 50% and 52.94%
  Population Fragmented Nuclei (%): 1.91% and 5.78%
  Population Healthy Nuclei (%): 88.83% and 84.39%
  Population Hoechst High Intensity Objects (%): 0%
  Population Membrane Permeable-Phenotype (%): 0.61% and 4.11%
  Population Mitochondria Different-Phenotype (%): 0% and 3.42%
  Population Mitotic Cells (%): 50% and 47.06%
  Population Normal (%): 100%
  Population Pyknosed Nuclei (%): 9.26% and 9.83%
  Population Tubulin-Different-Phenotype (%): 0.61% and 0%
  Total Cell Count: 367 and 173
[3]
  Population Apoptotic (%): 47.37% and 40%
  Population Fragmented Nuclei (%): 1.55% and 4.48%
  Population Healthy Nuclei (%): 91.09% and 84.33%
  Population Hoechst High Intensity Objects (%): 0%
  Population Membrane Permeable-Phenotype (%): 0.43% and 3.54%
  Population Mitochondria Different-Phenotype (%): 0% and 2.65%
  Population Mitotic Cells (%): 52.63% and 60%
  Population Normal (%): 100%
  Population Pyknosed Nuclei (%): 7.36% and 11.19%
  Population Tubulin-Different-Phenotype (%): 0.21% and 0.88%
[4]
  Population Apoptotic (%): 54.05% and 43.48%
  Population Fragmented Nuclei (%): 2.71% and 3.7%
  Population Healthy Nuclei (%): 89.58% and 86.83%
  Population Hoechst High Intensity Objects (%): 0%
  Population Membrane Permeable-Phenotype (%): 0.93% and 5.21%
  Population Mitochondria Different-Phenotype (%): 0% and 4.27%
  Population Mitotic Cells (%): 45.95% and 56.52%
  Population Normal (%): 100%
  Population Pyknosed Nuclei (%): 7.71% and 9.47%
  Population Tubulin-Different-Phenotype (%): 1.4% and 0.47%
  Total Cell Count: 480 and 243
[5]
  Population Apoptotic (%): 33.82% and 20%
  Population Fragmented Nuclei (%): 3.18% and 5%
  Population Healthy Nuclei (%): 89.85% and 81.36%
  Population Hoechst High Intensity Objects (%): 0%
  Population Membrane Permeable-Phenotype (%): 1.26% and 1.12%
  Population Mitochondria Different-Phenotype (%): 0% and 2.23%
  Population Mitotic Cells (%): 66.18% and 80%
  Population Normal (%): 100%
  Population Pyknosed Nuclei (%): 6.97% and 13.64%
  Population Tubulin-Different-Phenotype (%): 0.34% and 0.56%
[6]
  Population Apoptotic (%): 49.33% and 48.98%
  Population Fragmented Nuclei (%): 2.94% and 2.66%
  Population Healthy Nuclei (%): 89.18% and 85.47%
  Population Hoechst High Intensity Objects (%): 0%
  Population Membrane Permeable-Phenotype (%): 0.94% and 1.13%
  Population Mitochondria Different-Phenotype (%): 0% and 1.42%
  Population Mitotic Cells (%): 50.67% and 51.02%
  Population Normal (%): 100%
  Population Pyknosed Nuclei (%): 7.88% and 11.86%
  Population Tubulin-Different-Phenotype (%): 1.06% and 0.57%
  Total Cell Count: 952 and 413
